Converted amounts (≈) assume the structure as drawn. The source made the active and inactive calls. Some results are limits rather than exact numbers.

Four molecules from ChEMBL document CHEMBL1275602, “Daptomycin is effective for treatment of experimental endocarditis due to methicillin-resistant and glycopeptide-intermediate Staphylococcus epidermidis” (Antimicrob Agents Chemother, 2010) can be followed below.

For data set [1], the system named is Staphylococcus epidermidis. Kind of data set: Antimicrobial activity against glycopeptide-intermediate Staphylococcus epidermidis NRS6 by broth microdilution method. The data set is classed as functional. Put shortly: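 Broth microdilution in cation-adjusted Mueller-Hinton broth following CLSI procedures. MIC and MBC determined for each strain. For daptomycin the broth was adjusted to 50 μg/ml calcium. S. aureus ATCC 29213 served as the test control strain.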

The test system of data set [2] is Staphylococcus epidermidis. Kind of data set: Antimicrobial activity against methicillin-resistant Staphylococcus epidermidis 375 by broth microdilution method. The data set is classed as functional. In a few lines: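 Broth microdilution in cation-adjusted Mueller-Hinton broth following CLSI procedures. MIC and MBC determined for each strain. For daptomycin the broth was adjusted to 50 μg/ml calcium.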
In general terms: In broth dilution the organism is exposed to a series of concentrations in liquid medium.

Data set [3] relates to Staphylococcus epidermidis. Nature of the data set: Bactericidal activity against methicillin-resistant Staphylococcus epidermidis 375 at 2 times MIC after 24 hrs by time kill analysis. It counts as functional, organism-based. In a few lines:
(§1)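 Time-kill in CAMHB. Overnight culture gave a final inoculum of 5 × 10^5 to 1 × 10^6 CFU/ml. […] Viable counts taken at 0, 4 and 24 h, with carryover removed by dilution. Bactericidal meant at least a 3-log10 CFU/ml fall at 24 h versus the inoculum. Run in duplicate.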

Data set [4] relates to Staphylococcus epidermidis. Nature of the data set: Bactericidal activity against glycopeptide-intermediate Staphylococcus epidermidis NRS6 at 2 times MIC after 24 hrs by time kill analysis. The data set is classed as functional, organism-based. In a few lines: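 Time-kill in CAMHB with a starting inoculum of 5 × 10^5 to 1 × 10^6 CFU/ml from an overnight culture. […] Viable counts at 0, 4 and 24 h, with carryover handled by dilution. Bactericidal was defined as a ≥3-log10 CFU/ml fall at 24 h versus the inoculum. Run in duplicate.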

For data set [5], the system named is Oryctolagus cuniculus. Kind of data set: Cmin in rabbit at 10 mg/kg/day, iv. The data set is classed as ADME, organism-based. More on the design: route intravenous. To be noted: in vivo. In a few lines:
(§2)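 Rabbits given drug i.v. over 15 min by computer-controlled infusion pump, designed to reproduce human serum PK (6 or 10 mg/kg/day human-equivalent regimens). Mean trough and Cmax measured in serum.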

Data set [6] can be described thus: Cmax in rabbit at 10 mg/kg/day, iv. Set-up: dose 10 mg/kg/day, route intravenous. It counts as ADME, organism-based, Oryctolagus cuniculus. The note with it: in vivo. In a few lines: as §2
For data set [7], the system named is Staphylococcus epidermidis. Kind of data set: Antimicrobial activity against methicillin-resistant Staphylococcus epidermidis 375 in acute infective endocarditis rabbit model assessed as sterile vegetation level at 6 mg/kg/day, iv after 48 hrs. It counts as functional. Put shortly:
(§3)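 New Zealand White rabbits (2 kg) with catheter-induced aortic valve endocarditis. Infected i.v. 48 h after catheter placement with 1 ml of about 1 × 10^9 CFU/ml. Bacteremia confirmed before therapy. Computer-controlled infusion via the vena cava simulated human PK for 48 h. Killed after 6 further half-lives. Vegetations cultured as log10 CFU/g; sterile meant no growth after one week. 15–17 animals per arm.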

For data set [8], the system named is Staphylococcus epidermidis. Nature of the data set: Antimicrobial activity against methicillin-resistant Staphylococcus epidermidis 375 in acute infective endocarditis rabbit model assessed as sterile vegetation level at 10 mg/kg/day, iv after 48 hrs. It counts as functional. In a few lines:
as §3

The subject of data set [9] is Staphylococcus epidermidis. Kind of data set: Antimicrobial activity against glycopeptide-intermediate Staphylococcus epidermidis NRS6 in acute infective endocarditis rabbit model assessed as sterile vegetation level at 6 mg/kg/day, iv after 48 hrs. The data set is classed as functional. In a few lines:
(§4)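 New Zealand White rabbits (2 kg) with catheter-induced aortic valve endocarditis were infected i.v. with 1 ml of about 1 × 10^9 CFU/ml 48 h after catheter placement. Dosing started 48 h after infection by computer-controlled i.v. infusion simulating human PK, given over 15 min for 48 h. Animals were killed after 6 half-lives. Vegetations were cultured and reported as log10 CFU/g. Sterile meant no growth, including 1-week broth culture. 15 to 17 animals per arm.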

The test system of data set [10] is Staphylococcus epidermidis. Nature of the data set: Antimicrobial activity against glycopeptide-intermediate Staphylococcus epidermidis NRS6 in acute infective endocarditis rabbit model assessed as sterile vegetation level at 10 mg/kg/day, iv after 48 hrs. The data set is classed as functional. In a few lines: as §4
Data set [11] has as its system Staphylococcus epidermidis. Nature of the data set: Antimicrobial activity against methicillin-resistant Staphylococcus epidermidis 375 in acute infective endocarditis rabbit model assessed as bacterial titer per gram of vegetation at 6 mg/kg/day, iv after 48 hrs. The data set is classed as functional. Put shortly: as §3
For data set [12], the system named is Staphylococcus epidermidis. Nature of the data set: Antimicrobial activity against glycopeptide-intermediate Staphylococcus epidermidis NRS6 in acute infective endocarditis rabbit model assessed as bacterial titer per gram of vegetation at 6 mg/kg/day, iv after 48 hrs. It counts as functional. Put shortly: as §4
The test system of data set [13] is Staphylococcus epidermidis. Kind of data set: Antimicrobial activity against methicillin-resistant Staphylococcus epidermidis 375 in acute infective endocarditis rabbit model assessed as bacterial titer per gram of vegetation at 10 mg/kg/day, iv after 48 hrs. It counts as functional. In a few lines: as §3
For data set [14], the system named is Staphylococcus epidermidis. Kind of data set: Antimicrobial activity against glycopeptide-intermediate Staphylococcus epidermidis NRS6 in acute infective endocarditis rabbit model assessed as bacterial titer per gram of vegetation at 10 mg/kg/day, iv after 48 hrs. The data set is classed as functional. Put shortly:
as §4

For data set [15], the system named is Staphylococcus epidermidis. Kind of data set: Antimicrobial activity against methicillin-resistant Staphylococcus epidermidis isolates. It counts as functional.
Data set [16] is described as follows: Cmax in rabbit at 10 mg/kg, iv. To be noted: in vivo.
For data set [17], the system named is Staphylococcus epidermidis. Nature of the data set: Bacteriostatic activity against methicillin-resistant Staphylococcus epidermidis 375 at 0.5 times MIC after 24 hrs by time kill analysis. The data set is classed as functional, organism-based. Put shortly:
as §1

The test system of data set [18] is Staphylococcus epidermidis. Kind of data set: Bacteriostatic activity against glycopeptide-intermediate Staphylococcus epidermidis NRS6 at 0.5 times MIC after 24 hrs by time kill analysis. The data set is classed as functional, organism-based. In a few lines: as §1
The test system of data set [19] is Staphylococcus epidermidis. Nature of the data set: Bactericidal activity against glycopeptide-intermediate Staphylococcus epidermidis NRS6 assessed as reduction in bacterial CFU at 2 times MIC after 24 hrs by time kill analysis. It counts as functional.
The subject of data set [20] is Staphylococcus epidermidis. Kind of data set: Antimicrobial activity against methicillin-resistant Staphylococcus epidermidis 375 in acute infective endocarditis rabbit model assessed as sterile vegetation level at 15 mg/kg, iv administered every 12 hrs measured after 48 hrs. The data set is classed as functional. Put shortly: as §3
In data set [21] the test system is Staphylococcus epidermidis. Nature of the data set: Antimicrobial activity against methicillin-resistant Staphylococcus epidermidis 375 in acute infective endocarditis rabbit model assessed as sterile vegetation level at 15 mg/kg, iv administered every 6 hrs measured after 48 hrs. It counts as functional. Put shortly:
as §3

Data set [22] concerns Staphylococcus epidermidis. Kind of data set: Antimicrobial activity against glycopeptide-intermediate Staphylococcus epidermidis NRS6 in acute infective endocarditis rabbit model assessed as sterile vegetation level at 15 mg/kg administered every 12 hrs, iv measured after 48 hrs. It counts as functional. In a few lines:
as §3

In data set [23] the test system is Staphylococcus epidermidis. Nature of the data set: Antimicrobial activity against methicillin-resistant Staphylococcus epidermidis 375 in acute infective endocarditis rabbit model assessed as bacterial titer per gram of vegetation at 15 mg/kg administered every 12 hrs, iv measured after 48 hrs. The data set is classed as functional. Put shortly: as §3
Data set [24] relates to Staphylococcus epidermidis. Kind of data set: Antimicrobial activity against glycopeptide-intermediate Staphylococcus epidermidis NRS6 in acute infective endocarditis rabbit model assessed as bacterial titer per gram of vegetation at 15 mg/kg administered every 12 hrs, iv measured after 48 hrs. The data set is classed as functional. In a few lines:
as §3

Data set [25] deals with Staphylococcus epidermidis. Kind of data set: Antimicrobial activity against methicillin-resistant Staphylococcus epidermidis 375 in acute infective endocarditis rabbit model assessed as bacterial titer per gram of vegetation at 15 mg/kg administered every 6 hrs, iv measured after 48 hrs. The data set is classed as functional. Put shortly:
as §3

Data set [26] relates to Staphylococcus epidermidis. Kind of data set: Bacteriostatic activity against methicillin-resistant Staphylococcus epidermidis 375 at MIC after 24 hrs by time kill analysis. It counts as functional, organism-based. Put shortly:
as §1

Data set [27] concerns Staphylococcus epidermidis. Kind of data set: Bacteriostatic activity against glycopeptide-intermediate Staphylococcus epidermidis NRS6 at MIC after 24 hrs by time kill analysis. The data set is classed as functional, organism-based. In a few lines:
as §1

For data set [28], the system named is Staphylococcus epidermidis. Nature of the data set: Bacteriostatic activity against methicillin-resistant Staphylococcus epidermidis 375 at 2 times MIC after 24 hrs by time kill analysis. It counts as functional, organism-based. In a few lines:
as §1

The subject of data set [29] is Staphylococcus epidermidis. Kind of data set: Bacteriostatic activity against glycopeptide-intermediate Staphylococcus epidermidis NRS6 at 2 times MIC after 24 hrs by time kill analysis. It counts as functional, organism-based. In a few lines:
as §1

Data set [30] deals with Oryctolagus cuniculus. Nature of the data set: Cmin in methicillin-resistant Staphylococcus epidermidis 375 infected rabbit at 60 mg/kg, iv. The note with it: in vivo.

What is called MIC is the lowest concentration that inhibits growth of the organism. Lower therefore signals inhibition by little substance. Consider GENTAMICIN, for which it took 64 µg/mL to inhibit growth in data set [1] (MIC).

The term MBC denotes the smallest concentration meeting the test's criterion for killing. In data set [1], `CO[C@H]1/C=C/O[C@@]2(C)Oc3c(C)c(O)c4c(O)c(c(/C=N/N5CCN(C)CC5)c(O)c4c3C2=O)NC(=O)/C(C)=C\C=C\[C@H](C)[C@H](O)[C@@H](C)[C@@H](O)[C@@H](C)[C@H](OC(C)=O)[C@@H]1C` [RIFAMPIN] came in with an MBC greater than 0.25 µg/mL and an MIC of 0.008 µg/mL (≈ 0.00972 µM).

For orientation: Cmax means the highest concentration seen after dosing. On to `CCCCCCCCCC(=O)N[C@@H](Cc1c[nH]c2ccccc12)C(=O)N[C@H](CC(N)=O)C(=O)N[C@@H](CC(=O)O)C(=O)N[C@@H]1C(=O)NCC(=O)N[C@@H](CCCN)C(=O)N[C@@H](CC(=O)O)C(=O)N[C@H](C)C(=O)N[C@@H](CC(=O)O)C(=O)NCC(=O)N[C@H](CO)C(=O)N[C@@H]([C@H](C)CC(=O)O)C(=O)N[C@@H](CC(=O)c2ccccc2N)C(=O)O[C@@H]1C`, for which the MBC turned out to be 1 µg/mL (≈ 0.617 µM) in data set [2] and 4 µg/mL (≈ 2.47 µM) in data set [1]. Besides, the minimal inhibitory concentration (MIC) in data set [2] is 0.5 µg/mL (≈ 0.309 µM); in [1], 2 µg/mL (≈ 1.23 µM); in data set [15], no less than 2 µg/mL. In addition, the outcome in data set [3] and in data set [4] was Active. The same molecule registered a Cmin with Oryctolagus cuniculus [5] of 18.04 µg/mL. Further, the Cmax in data set [6] and in data set [16] was 146 µg/mL throughout. The Activity in data set [7] was 60%; in [8], 73%; in data set [9], 6%; in data set [10] it was 0%. The log10cfu in data set [11] is reported as 0; in [12], 3.7; in [13], 0; in data set [14], 3.9.

Take `CN[C@H](CC(C)C)C(=O)N[C@H]1C(=O)N[C@@H](CC(N)=O)C(=O)N[C@H]2C(=O)N[C@H]3C(=O)N[C@H](C(=O)N[C@H](C(=O)O)c4cc(O)cc(O)c4-c4cc3ccc4O)[C@H](O)c3ccc(c(Cl)c3)Oc3cc2cc(c3O[C@@H]2O[C@H](CO)[C@@H](O)[C@H](O)[C@H]2O[C@H]2C[C@](C)(N)[C@H](O)[C@H](C)O2)Oc2ccc(cc2Cl)[C@H]1O` [VANCOMYCIN]: the values for the MBC in [2] and in data set [1] were 4 µg/mL (≈ 2.76 µM) and 16 µg/mL (≈ 11 µM), respectively. The minimum inhibitory concentration (MIC) in data set [1] came to 8 µg/mL (≈ 5.52 µM). For the same molecule, the outcome in data set [17], in data set [18], in data set [26], in data set [27], in data set [28] and in data set [29] was Active. Also, in data set [19], the “fold change (FC)” value came to 2.8. Also, the Activity is listed as 19% in [20], 33% in [21] and 0% in data set [22]. In addition, the log10cfu is recorded as 2 in data set [23], 7.1 in data set [24] and 2 in data set [25]. The Cmin with Oryctolagus cuniculus [30] amounted to 20 µg/mL.
